These results are taken from ChEMBL document CHEMBL4368925, “Design, synthesis, and screening of novel ursolic acid derivatives as potential anti-cancer agents that target the HIF-1α pathway” (Bioorg Med Chem Lett, 2019).

The term IC50 denotes the midpoint of a concentration-inhibition curve.

Calls of active or inactive are those of the source. The calls are words filed in the database; no cut-off is given here.

In data set [1] the test system is Hep 3B2. Kind of data set: Cytotoxicity against human Hep3B cells assessed as reduction in cell viability up to 30 uM after 24 hrs in normoxic condition by MTT assay. Format: cell-based. The following applies: hep 3b2, 24 h. The essentials: (§1)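 Hep3B viability by MTT assay after 24 h compound treatment under normoxia; table values are means, n=3.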
Data set [2] deals with Hypoxia-inducible factor 1-alpha (Homo sapiens) (UniProt Q16665). Kind of data set: Inhibition of HIF1alpha transcriptional activity in human Hep3B cells after 24 hrs in hypoxic condition by HRE-dual luciferase reporter gene assay. Format: cell-based. The essentials: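 Hep3B cells transiently co-transfected with pGL3-HRE-luciferase and pRL-CMV, after 24 h incubated under hypoxia with or without compound; luciferase activity measured after 24 h, ursolic acid as positive control; mean ± SD of three independent experiments.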
Hypoxia-inducible factor 1-alpha (Homo sapiens), sequence (Q16665 whole entry, looked up): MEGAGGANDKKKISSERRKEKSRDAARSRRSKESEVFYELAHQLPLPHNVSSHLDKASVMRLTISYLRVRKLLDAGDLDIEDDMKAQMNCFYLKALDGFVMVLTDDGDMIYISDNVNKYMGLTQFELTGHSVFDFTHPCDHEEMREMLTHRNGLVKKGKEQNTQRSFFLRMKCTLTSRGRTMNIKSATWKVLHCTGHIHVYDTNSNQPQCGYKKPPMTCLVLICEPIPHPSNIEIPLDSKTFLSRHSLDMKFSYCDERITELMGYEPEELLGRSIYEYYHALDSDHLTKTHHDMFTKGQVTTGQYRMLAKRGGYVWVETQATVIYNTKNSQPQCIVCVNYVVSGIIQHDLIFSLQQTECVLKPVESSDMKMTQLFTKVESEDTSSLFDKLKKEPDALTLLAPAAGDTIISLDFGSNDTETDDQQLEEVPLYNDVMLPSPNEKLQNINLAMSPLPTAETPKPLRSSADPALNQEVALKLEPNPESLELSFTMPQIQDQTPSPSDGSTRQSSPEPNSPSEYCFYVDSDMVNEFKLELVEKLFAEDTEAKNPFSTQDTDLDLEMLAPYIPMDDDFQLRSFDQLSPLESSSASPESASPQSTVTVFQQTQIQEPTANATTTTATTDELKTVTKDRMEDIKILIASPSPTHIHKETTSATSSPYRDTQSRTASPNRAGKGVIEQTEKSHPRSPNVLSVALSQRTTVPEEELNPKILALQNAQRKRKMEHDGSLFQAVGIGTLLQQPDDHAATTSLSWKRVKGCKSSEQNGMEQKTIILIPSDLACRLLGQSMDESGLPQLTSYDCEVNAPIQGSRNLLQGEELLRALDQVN
On the technique in general: Reporter assays use an easily measured gene product as a stand-in for the process of interest.

Data set [3] relates to Hep 3B2. Kind of data set: Downregulation of HIF1alpha mRNA expression in human Hep3B cells up to 10 uM after 12 hrs in normoxic condition by RT-PCR analysis. Format: functional, cell-based. In a few lines:
(§2)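 Hep3B cells held under normoxia or hypoxia for 12 h with or without indicated compound concentrations; RNA isolated, reverse-transcribed and analysed by RT-PCR for HIF-1α and VEGF, GAPDH as loading control; mean ± SD of three independent experiments.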

The target in data set [4] is Hypoxia-inducible factor 1-alpha (Homo sapiens) (UniProt Q16665). Kind of data set: Inhibition of HIF1alpha protein level in human HeLa cells after 12 hrs in hypoxic condition by Western blot analysis. Format: cell-based. The essentials:
(§3)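 HCT116, A549, Hep3B and HeLa cells incubated 12 h under normoxia or hypoxia with or without indicated compound concentrations; nuclear extracts probed for HIF-1α by Western blot, blot reprobed for topoisomerase-I as loading control.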
(In western blotting, separated proteins are transferred to a membrane and probed.)

In data set [5] the test system is Hep 3B2. Kind of data set: Antiproliferative activity against human Hep3B cells assessed as reduction in EdU incorporation at 10 uM after 12 hrs in hypoxic condition by DAPI staining based inverted fluorescence microscopic method. Format: functional, cell-based. The essentials: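 Hep3B cells incubated 12 h with or without compound at 10 μM; EdU-labelled replicating cells examined by fluorescence microscopy, DNA counterstained with DAPI; percentage of EdU-positive cells compared with vehicle-treated cells.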

Data set [6] concerns the target Hypoxia-inducible factor 1-alpha (Homo sapiens) (UniProt Q16665). Description: Inhibition of HIF1alpha protein level in human HCT116 cells after 12 hrs in hypoxic condition by Western blot analysis. Format: cell-based. In a few lines:
as §3

In data set [7] the test system is Hep 3B2. Description: Effect on TOP1 protein level in human Hep3B cells after 12 hrs in hypoxic condition by Western blot analysis. Format: functional, cell-based. In a few lines:
as §3

Data set [8] concerns the target Hypoxia-inducible factor 1-alpha (Homo sapiens) (UniProt Q16665). Kind of data set: Inhibition of HIF1alpha protein level in human HCT116 cells after 12 hrs in normoxic condition by Western blot analysis. Format: cell-based. The essentials: as §3
Data set [9] has as its system Hep 3B2. Description: Anticlonogenic activity against human Hep3B cells after 10 days by crystal violet staining based assay. Format: functional, cell-based. In a few lines:
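Hep3B cells exposed to compound at 0, 1, 3 and 10 μM for 12 h, then medium replaced with fresh medium and cells grown 10 d; colony formation imaged.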

Data set [10] addresses Hypoxia-inducible factor 1-alpha (Homo sapiens) (UniProt Q16665). Kind of data set: Inhibition of HIF1alpha protein level in human Hep3B cells after 12 hrs in normoxic condition by Western blot analysis. Format: cell-based. In a few lines:
as §3

Data set [11] concerns the target T1, 26S proteasome (Homo sapiens) (UniProt Q99460+P49721+P20618+P28074+P28062+P28065+P28072+O00487+P25786+P25787+P25788+P25789+P28066+P60900+O14818+Q8TAA3+P40306+A5LHX3+P49720+P28070+Q99436+Q16186+P35998+P62191+P43686+P62333+P17980+P62195+Q13200+O43242+O00232+O00231+Q15008+P51665+Q9UNM6+P55036+P48556+P60896). Kind of data set: Inhibition of 26S proteosome in human Hep3B cells grown under in normoxic condition for 4 hrs assessed as downregulation of HIF1alpha level at 10 uM added together with cycloheximide and measured after up 45 mins post dose by Western blot analysis. Format: cell-based. The essentials:
(§4)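 Hep3B cells kept under normoxia or hypoxia for 4 h, then cycloheximide (10 μM) and compound (10 μM) added to the medium; HIF-1α level detected by Western blot at 0, 15, 30 or 45 min after cycloheximide.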

Data set [12] deals with Hypoxia-inducible factor 1-alpha (Homo sapiens) (UniProt Q16665). Description: Inhibition of HIF1alpha in human Hep3B cells at 10 uM preincubated with 26S proteosome inhibitor MG132 followed by compound addition and measured after 12 hrs in hypoxic condition by Western blot analysis. Format: cell-based. In a few lines:
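Proteasome inhibitor MG-132 (10 μM) added to Hep3B cells 30 min before compound (10 μM), then hypoxia for 12 h; nuclear HIF-1α detected by Western blot.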

Data set [13] shares this target. Kind of data set: Inhibition of HIFalpha in human Hep3B cells assessed as downregulation of VEGF mRNA expression up to 10 uM after 12 hrs in hypoxic condition by RT-PCR analysis. Format: cell-based. In a few lines: as §2
A further data set deals with A549. Description: Effect on TOP1 protein level in human A549 cells after 12 hrs in hypoxic condition by Western blot analysis. Format: functional, cell-based. In a few lines: as §3
Another data set relates to HeLa. Kind of data set: Effect on TOP1 protein level in human HeLa cells after 12 hrs in hypoxic condition by Western blot analysis. Format: functional, cell-based. In a few lines: as §3
Data set [14] addresses Hypoxia-inducible factor 1-alpha (Homo sapiens) (UniProt Q16665). Kind of data set: Inhibition of HIF1alpha protein level in human Hep3B cells at 10 uM after 12 hrs in hypoxic condition by DAPI-staining based confocal laser scanning microscopic analysis. Format: cell-based. The essentials: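 Hep3B cells given 10 μM compound for 12 h under hypoxia, fixed, stained with anti-HIF-1α (1:100) and Alexa Fluor 488 goat anti-mouse IgG, nuclei counterstained with DAPI; imaged by fluorescence microscopy with 40× objective.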

Data set [15] concerns Hep 3B2. Kind of data set: Downregulation of HIF1alpha mRNA expression in human Hep3B cells up to 10 uM after 12 hrs in hypoxic condition by RT-PCR analysis. Format: functional, cell-based. In a few lines: as §2
Data set [16] concerns the target Hypoxia-inducible factor 1-alpha (Homo sapiens) (UniProt Q16665). Description: Inhibition of HIF1alpha protein level in human Hep3B cells after 12 hrs in hypoxic condition by Western blot analysis. Format: cell-based. In a few lines:
as §3

In data set [17] the target is T1, 26S proteasome (Homo sapiens). Kind of data set: Inhibition of 26S proteosome in human Hep3B cells grown under in hypoxic condition for 4 hrs assessed as downregulation of HIF1alpha level at 10 uM added together with cycloheximide and measured after up 45 mins post dose by Western blot analysis. Format: cell-based. In a few lines:
as §4

Data set [18] has as its target Hypoxia-inducible factor 1-alpha (Homo sapiens) (UniProt Q16665). Description: Inhibition of HIF1alpha protein level in human A549 cells after 12 hrs in normoxic condition by Western blot analysis. Format: cell-based. In a few lines: as §3
The target is the same in data set [19]. Description: Inhibition of HIF1alpha protein level in human A549 cells after 12 hrs in hypoxic condition by Western blot analysis. Format: cell-based. The essentials:
as §3

Data set [20] shares this target. Description: Inhibition of HIF1alpha protein level in human HeLa cells after 12 hrs in normoxic condition by Western blot analysis. Format: cell-based. In a few lines:
as §3

A further data set concerns HCT-116. Description: Effect on TOP1 protein level in human HCT116 cells after 12 hrs in hypoxic condition by Western blot analysis. Format: functional, cell-based. In a few lines:
as §3

The test system of data set [21] is Hep 3B2. Description: Cytotoxicity against human Hep3B cells assessed as reduction in cell viability after 24 hrs in normoxic condition by MTT assay. Format: cell-based. The essentials:
as §1
(In general: Tetrazolium assays rely on reduction of a dye to a coloured formazan, in cell work by metabolically active cells.)

On to `C[C@H]1[C@H](C)CC[C@]2(C(=O)O)CC[C@]3(C)C(=CC[C@@H]4[C@@]5(C)CC(=C\c6ccc(Cl)cc6)/C(=N\NC(=N)N)C(C)(C)[C@@H]5CC[C@]43C)[C@H]12`, for which the values for the Activity entry with Hep 3B2 [1] and in the data set on Hep 3B2 [9] were “Non-Toxic” and “Dose-dependent effect”, respectively. Further, the inhibition result in data set [2], in data set [4], in data set [6], in data set [16] and in [19] was “Dose-dependent effect” in each case. Also, the outcome in the data set on Hep 3B2 [3], in the data set with Hep 3B2 [7], in the data set with A549, with HeLa, in the data set with Hep 3B2 [15] and in the data set with HCT-116 was inactive. Moreover, in the data set with Hep 3B2 [5], the result was Active. The inhibition result in data set [8], in [10], in [11], in data set [17], in data set [18] and in data set [20] was “inactive” throughout. Besides, the inhibition entry in data set [12], in data set [13] and in data set [14] was “Active” each time. Moreover, the IC50 in the data set with Hep 3B2 [21] is greater than 100 µM.
